Assays:
[1] = Plasma concentration in nude mouse transplanted with recombinant TEL-JAK2 expressing BA/F3 cells at 10 mg/kg, po dosed on day 10 of transplantation measured after 6 hrs; format: ADME, organism-based, BaF3; design: dose 10 mg/kg, route oral
Procedure, shortened: (§1)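 Female nude mice implanted intravenously with Ba/F3 TEL-JAK2 cells on day 0, then dosed orally once at 10 mg/kg on day 10. Total plasma drug concentration measured at 2 or 6 h post-dose by LC-MS on a C18 column, water/MeCN with 0.1% formic acid; n = 3 per time point.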

[2] = Plasma concentration in nude mouse transplanted with recombinant TEL-JAK2 expressing BA/F3 cells at 10 mg/kg, po dosed on day 10 of transplantation measured after 2 hrs; format: ADME, organism-based, BaF3; design: dose 10 mg/kg, route oral; procedure, shortened: as §1
[3] = target: T1, Tyrosine-protein kinase JAK2 (Homo sapiens, UniProt O60674); assay: Inhibition of recombinant JAK2 kinase in presence of 5 mM ATP
[4] = Growth inhibition of mouse BA/F3 cells transfected with recombinant TEL-JAK2 kinase after 48 hrs by alamar blue assay; format: functional, cell-based; details: BaF3, 48 h
Procedure, shortened: (§2)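 Proliferation of Ba/F3 cells transfected with TEL-JAK2 or TEL-JAK3 fusions; GI50 determined.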

[5] = Growth inhibition of mouse BA/F3 cells transfected with recombinant TEL-JAK3 kinase after 48 hrs by alamar blue assay; format: functional, cell-based, BaF3; procedure, shortened: as §2
BaF3 = assay: Selectivity ratio of GI50 for mouse BA/F3 cells transfected with recombinant TEL-JAK3 kinase to GI50 for mouse BA/F3 cells transfected with recombinant TEL-JAK2 kinase; format: functional, cell-based
Procedure, shortened: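 Fold selectivity calculated as the TEL-JAK3 Ba/F3 GI50 divided by the TEL-JAK2 Ba/F3 GI50.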

[6] = Intrinsic clearance in rat liver microsomes at 2 uM by LC-MS/MS; format: ADME, Microsome
Procedure, shortened: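 Rat liver microsomes incubated with compound at 2 μM initial concentration; time-dependent disappearance of parent measured by LC–MS/MS to give intrinsic clearance (μL/min/mg).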

[7] = target: Voltage-gated inwardly rectifying potassium channel KCNH2 (Homo sapiens, UniProt Q12809)
[8] = target: T1, Tyrosine-protein kinase JAK2; assay: Inhibition of recombinant JAK2 kinase in presence of ATP
[9] = Solubility of the compound; format: physicochemical
[10] = Clearance in Han Wistar rat at 3 mg/kg, iv; format: ADME, organism-based; design: dose 3 mg/kg, route intravenous; details: in vivo
[11] = Half life in Han Wistar rat at 3 mg/kg, iv; format: ADME, organism-based; design: dose 3 mg/kg, route intravenous; details: in vivo
[12] = Volume of distribution at steady state in Han Wistar rat at 3 mg/kg, iv; format: ADME, organism-based; design: dose 3 mg/kg, route intravenous; details: in vivo, read-out: Vdss
[13] = target: T1, Tyrosine-protein kinase JAK2; details: BaF3; 10 mg/kg
[14] = target: T1, Tyrosine-protein kinase JAK2; assay: Inhibition of recombinant JAK2 kinase in presence of 5 mM ATP
[15] = Mus musculus, BaF3, 48 h, read-out: GI50

T1 sequence (O60674 whole entry): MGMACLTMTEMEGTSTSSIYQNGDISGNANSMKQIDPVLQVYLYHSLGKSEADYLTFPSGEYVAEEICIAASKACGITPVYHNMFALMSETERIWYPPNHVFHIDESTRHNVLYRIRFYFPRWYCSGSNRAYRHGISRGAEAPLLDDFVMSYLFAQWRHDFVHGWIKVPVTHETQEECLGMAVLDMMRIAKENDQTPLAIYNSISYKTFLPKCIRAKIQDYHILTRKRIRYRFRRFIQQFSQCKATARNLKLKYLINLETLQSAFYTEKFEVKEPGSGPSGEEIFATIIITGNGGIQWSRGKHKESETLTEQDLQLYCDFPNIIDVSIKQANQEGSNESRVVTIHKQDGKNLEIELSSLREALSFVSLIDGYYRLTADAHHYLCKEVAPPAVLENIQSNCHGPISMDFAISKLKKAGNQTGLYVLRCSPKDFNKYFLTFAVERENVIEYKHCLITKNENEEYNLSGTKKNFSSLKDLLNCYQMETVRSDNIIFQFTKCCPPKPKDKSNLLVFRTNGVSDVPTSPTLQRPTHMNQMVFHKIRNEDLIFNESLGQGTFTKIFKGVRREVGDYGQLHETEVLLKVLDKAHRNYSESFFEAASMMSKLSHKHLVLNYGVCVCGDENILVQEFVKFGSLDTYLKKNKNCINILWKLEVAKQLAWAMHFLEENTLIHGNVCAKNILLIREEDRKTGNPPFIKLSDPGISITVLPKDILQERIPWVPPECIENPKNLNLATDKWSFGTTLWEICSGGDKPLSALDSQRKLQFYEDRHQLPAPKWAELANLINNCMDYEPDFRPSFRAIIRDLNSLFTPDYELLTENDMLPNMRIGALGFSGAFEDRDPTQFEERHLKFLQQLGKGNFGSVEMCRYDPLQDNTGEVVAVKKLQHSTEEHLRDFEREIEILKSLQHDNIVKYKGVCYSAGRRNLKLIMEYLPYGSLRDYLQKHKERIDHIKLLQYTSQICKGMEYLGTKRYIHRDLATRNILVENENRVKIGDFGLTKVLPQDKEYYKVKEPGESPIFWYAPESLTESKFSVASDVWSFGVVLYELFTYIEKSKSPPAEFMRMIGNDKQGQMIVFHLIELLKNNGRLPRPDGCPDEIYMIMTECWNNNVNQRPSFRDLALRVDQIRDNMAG
Chain of Voltage-gated inwardly rectifying potassium channel KCNH2 (Q12809 whole entry): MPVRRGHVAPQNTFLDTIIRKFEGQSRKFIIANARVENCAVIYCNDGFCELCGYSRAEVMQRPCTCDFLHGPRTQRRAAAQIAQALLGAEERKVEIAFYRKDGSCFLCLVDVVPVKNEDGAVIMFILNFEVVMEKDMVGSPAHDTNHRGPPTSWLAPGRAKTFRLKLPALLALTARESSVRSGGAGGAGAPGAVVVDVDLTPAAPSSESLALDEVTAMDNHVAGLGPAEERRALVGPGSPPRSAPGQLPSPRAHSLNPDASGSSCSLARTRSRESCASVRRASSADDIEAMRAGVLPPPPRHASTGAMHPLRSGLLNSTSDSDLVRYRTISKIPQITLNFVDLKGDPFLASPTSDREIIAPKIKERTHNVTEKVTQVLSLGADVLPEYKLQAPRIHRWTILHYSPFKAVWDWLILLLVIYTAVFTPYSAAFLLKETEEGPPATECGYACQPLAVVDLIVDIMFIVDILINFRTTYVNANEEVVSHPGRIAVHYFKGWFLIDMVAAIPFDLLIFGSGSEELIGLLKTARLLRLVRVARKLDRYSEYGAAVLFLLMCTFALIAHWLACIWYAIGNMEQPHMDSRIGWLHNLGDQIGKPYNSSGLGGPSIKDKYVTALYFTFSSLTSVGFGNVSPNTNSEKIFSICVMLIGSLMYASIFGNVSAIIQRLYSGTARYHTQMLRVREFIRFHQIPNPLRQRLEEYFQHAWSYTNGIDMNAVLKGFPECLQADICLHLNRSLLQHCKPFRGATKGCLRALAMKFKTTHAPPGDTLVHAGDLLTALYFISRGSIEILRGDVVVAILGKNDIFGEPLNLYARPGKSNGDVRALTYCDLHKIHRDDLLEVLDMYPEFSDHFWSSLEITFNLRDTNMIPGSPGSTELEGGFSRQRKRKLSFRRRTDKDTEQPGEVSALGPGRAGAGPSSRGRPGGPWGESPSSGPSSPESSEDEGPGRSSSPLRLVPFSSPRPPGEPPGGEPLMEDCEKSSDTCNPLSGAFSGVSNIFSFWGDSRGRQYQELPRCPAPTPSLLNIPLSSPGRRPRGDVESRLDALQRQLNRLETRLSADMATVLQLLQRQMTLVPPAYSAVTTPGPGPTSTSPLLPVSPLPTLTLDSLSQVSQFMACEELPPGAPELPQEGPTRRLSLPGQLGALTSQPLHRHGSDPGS

Compound	concentration at 6 h [1] [ng/mL]	concentration at 2 h [2] [ng/mL]	IC50 [3] [nM]	microsomal CLint at 2 µM [6] [µL/min/mg]	clearance [10] [mL/min/kg]	half-life [11] [h]	Vd [12] [L/kg]	RatioGI50 (BaF3)	IC50 [7] [nM]	GI50 [4] [nM]	GI50 ([5]; Mus musculus, BaF3, 48 h) [nM]	further results
COc1cc(Nc2ncc(C)s2)nc(N[C@@H](C)c2ncc(F)cn2)n1			< 3	> 100				35	> 32000			GI50 ([4]; read-out: GI50): 42 nM; GI50 [5, 15]: 1500 nM
C[C@H](Nc1nc(Nc2ncc(C#N)s2)cc(N2CCOCC2)n1)c1ccc(F)cn1			< 3	31						36	170	
Cc1cnc(Nc2cncc(N[C@@H](C)c3ncc(F)cn3)n2)s1			49	52								IC50 [8]: 4 nM; solubility [9]: > 1000 µM
Cc1cnc(Nc2cc(N3CCOCC3)nc(N[C@@H](C)c3ccc(F)cn3)n2)s1	55	126		> 120	38	1.2	2.8		12000		1200	

More lines, main results first:

concentration at 6 h [1] [ng/mL]	concentration at 2 h [2] [ng/mL]	IC50 [3] [nM]	microsomal CLint at 2 µM [6] [µL/min/mg]	clearance [10] [mL/min/kg]	half-life [11] [h]	Vd [12] [L/kg]	Compound	RatioGI50 (BaF3)	IC50 [7] [nM]	GI50 [4] [nM]	GI50 ([5]; Mus musculus, BaF3, 48 h) [nM]	further results
95	219						Cc1cnc(Nc2nc(N[C@@H](C)c3ncc(F)cn3)nc(N3CCOCC3)c2F)s1					
			< 4	14	1.4	1.1	Cc1cc(Nc2cncc(N[C@@H](C)c3ncc(F)cn3)n2)n[nH]1					IC50 [8]: < 3 nM; solubility [9]: > 1000 µM
		< 3	220	80	1.3	8.5	Cc1cnc(Nc2cc(N3CCN(C)CC3)nc(N[C@@H](C)c3ccc(F)cn3)n2)s1		13000	5		GI50 [5]: 0.62; RatioGI50 (BaF3; Mus musculus, BaF3): 129
146	715	3	84	32	1.3	2.3	Cc1cnc(Nc2cc(N3CCOCC3)nc(N[C@@H](C)c3ncc(F)cn3)n2)s1	237	> 32000			GI50 ([4]; read-out: GI50): 5 nM; GI50 [5, 15]: 1100 nM; inhibition [13]: > 80%
			41				C[C@H](Nc1nc(Nc2ncc(C#N)s2)cc(N2CCOCC2)n1)c1ncc(F)cn1	10		53	520	RatioGI50 [14]: 0.079

Reference: ChEMBL document CHEMBL1154970, “Replacement of pyrazol-3-yl amine hinge binder with thiazol-2-yl amine: Discovery of potent and selective JAK2 inhibitors” (Bioorg Med Chem Lett, 2010)
